Compound activity (PubChem)
Shown are actives, neighbours in structure and some others; about 0.6% of the full set was active somewhere.
PolyA inhibitor – inhibitors of polyadenylation in S. cerevisiae; S. cerevisiae SKY197-pL101 polyadenylation reporter, beta-gal luminescence; efflux-impaired pdr1/pdr3 knockout yeast; score 100 = 6 SD above DMSO; activity score, % at 12 µM; actives 0.02% (n = 300,000);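 active means lowest replicate activity score at least 50, where 100 means six control SD above control mean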;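 further: yeast exposed to compound for 9 h at 30 °C; higher score means more reporter readthrough which indicates perturbed polyadenylation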
Efflux pump mplx – blocks antifungal efflux pumps in multiplex yeast assay; S. cerevisiae Candida pump triplex, Nile Red efflux; inhibition, % at 10 µM; actives 0.44% (n = 330,000);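 active means plate passing quality check with inhibition over a set limit, or well fluorescence over plate mean plus 4 SD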;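 further: Nile Red retained in pooled yeast measured as flow cytometry median fluorescence; higher means more Nile Red kept so more efflux inhibition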
GSK3beta inhib – human GSK3beta kinase inhibition; P49841; GST-GSK3beta kinase, ADP-Glo luminescence, 60 min; hits give low values; activity score (negative = inhibition), % at 10 µM; actives 0.038% (n = 300,000); AID 2097;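 active means more than half of replicate wells score below -50%, meaning over 50% inhibition versus plate controls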
Target sequence (P49841 whole entry, looked up): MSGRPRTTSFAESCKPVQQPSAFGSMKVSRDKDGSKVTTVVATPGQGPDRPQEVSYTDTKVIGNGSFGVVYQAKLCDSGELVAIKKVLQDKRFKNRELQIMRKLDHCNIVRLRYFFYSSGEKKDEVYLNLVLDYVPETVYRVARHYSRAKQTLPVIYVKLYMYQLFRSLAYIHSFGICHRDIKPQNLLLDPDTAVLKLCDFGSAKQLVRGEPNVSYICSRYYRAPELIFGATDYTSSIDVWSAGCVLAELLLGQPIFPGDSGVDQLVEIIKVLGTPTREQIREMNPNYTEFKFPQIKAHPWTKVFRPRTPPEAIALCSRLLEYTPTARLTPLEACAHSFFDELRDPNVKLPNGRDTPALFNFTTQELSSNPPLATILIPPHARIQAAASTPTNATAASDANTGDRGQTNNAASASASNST
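Assay system: GST-tagged human GSK3beta kinase, cell-free; Input: 1.6 ng GSK3beta; Medium: Tris/MgCl2 kinase buffer; Timing: 60 min enzyme reaction, room temperature; Signal: ADP-Glo luminescence quantifying ADP generated by kinase; Evaluation: score relative to plate controls; Benchmarks: DMSO neutral wells and GW8510 at 20 µM as positive.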
GSK3 alpha inh – inhibitors of human GSK-3 alpha kinase | inhibition, % at 10 µM | AID 2650 | P49840 | ADP-Glo luminescence, 60 min | actives 0.1% (n = 320,000);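 active means more than half of replicates show inhibition above 20%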;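 further: GST-tagged GSK-3 alpha with peptide substrate and 25 µM ATP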
STK33 kinase inh – human STK33 kinase inhibition; actives 0.073% (n = 320,000); inhibition, % at 10 µM; AID 2661; purified STK33, MBP phosphorylation, ADP-Glo luminescence; Q9BYT3;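 active means inhibition at or above 25%, using the most active replicate where run in duplicate; inactive means inhibition below 25%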
Yeast cmpd fluor – flagged as fluorescent in efflux inhibitor counter-screen; shares compounds with Efflux pump mplx; S. cerevisiae AD/pABC3, compound fluorescence, flow cytometry; fluorescence ratio to DMSO, % at 10 µM; actives 4% (n = 1,700); AID 588517;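 active means fluorescence ratio to DMSO above its plate's cutoff, the plate mean ratio plus 5 SD, cut at about 210% in these data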;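 further: unstained yeast with no Nile Red so the signal is compound autofluorescence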
CaMdr1 efflux inh – blocks the Candida albicans Mdr1 efflux pump in yeast; shares compounds with Efflux pump mplx; S. cerevisiae AD/CaMDR1, Nile Red efflux, flow cytometry; inhibition, % at 10 µM; actives 1% (n = 1,700); in the data active means inhibition above about 26%;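 further: higher means more Nile Red retained so more efflux inhibition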
CaCdr2 efflux inh – blocks the Candida albicans Cdr2 efflux pump in yeast; actives 4% (n = 1,700); shares compounds with Efflux pump mplx; Nile Red retention ratio vs DMSO, % at 10 µM; S. cerevisiae AD/CaCDR2, Nile Red retention, flow cytometry; in the data active means Nile Red retention ratio vs DMSO above about 190%;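 further: higher ratio means more blocking of Cdr2 efflux of the dye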
CaCdr1 efflux inh – blocks the Candida albicans Cdr1 efflux pump in yeast; shares compounds with Efflux pump mplx; S. cerevisiae AD/CaCDR1, Nile Red efflux, flow cytometry; inhibition, % at 10 µM; actives 1% (n = 1,700);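 active means inhibition above the screen-wide mean plus twice its standard deviation, cut at about 32% in these data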
Large screens that a line does not name were inactive (follow-up assays come after a bar, where shown).

CCCCOc1ccc(C(=O)NCC2(c3ccc(OC)cc3)CCOCC2)cc1	none
CCOC(=O)c1cccc(Nc2nc(-c3cccnc3)nc3ccccc23)c1	none
C=CCn1c(=O)[nH]c2nc3cc(N=CN(C)C)c(C)cc3nc2c1=O	Efflux pump mplx 1.7 | Yeast cmpd fluor inactive | CaMdr1 efflux inh inactive | CaCdr2 efflux inh inactive | CaCdr1 efflux inh inactive
Cc1noc(C)c1C(=O)OCC(=O)Nc1cc(S(=O)(=O)N2CCOCC2)ccc1Cl	none
O=C(Nc1ccsc1C(=O)NC1CC1)c1ccccc1	GSK3 alpha inh 64
CC(C)(C)N(Cc1ccccc1)C(=O)COC(=O)CNS(=O)(=O)c1ccc2ccccc2c1	none (no result: PolyA inhibitor, GSK3beta inhib)
O=S(=O)(NCCc1cn2ccccc2n1)c1ccc(F)c(C(F)(F)F)c1	Efflux pump mplx 0.5 | Yeast cmpd fluor inactive | CaMdr1 efflux inh inactive | CaCdr2 efflux inh inactive | CaCdr1 efflux inh inactive
O=C(NN1C(=O)C2C3c4ccccc4C(c4ccccc43)C2C1=O)c1ccc(Cl)cc1 (stereo not drawn)	Efflux pump mplx 8.9 | Yeast cmpd fluor inactive | CaMdr1 efflux inh inactive | CaCdr2 efflux inh inactive | CaCdr1 efflux inh inactive
NC(=O)c1nsc(C(=O)N(c2ccccc2)C(C(=O)NCc2ccc(F)cc2)c2ccco2)c1N (stereo not drawn)	Efflux pump mplx 0.5 | Yeast cmpd fluor inactive | CaMdr1 efflux inh inactive | CaCdr2 efflux inh inactive | CaCdr1 efflux inh inactive
COC(=O)CN1C(=O)S/C(=C/c2ccc(N3CCCCC3)o2)C1=O	none
CC(C)[C@H](NS(=O)(=O)c1ccc2c(c1)OCCO2)C(=O)OCC(=O)Nc1cccc(Cl)c1Cl	Efflux pump mplx 16.4 | Yeast cmpd fluor inactive | CaMdr1 efflux inh inactive | CaCdr2 efflux inh inactive | CaCdr1 efflux inh inactive
CSc1nc2ccc(S(=O)(=O)N3CCCC3)cc2s1	none
CCOc1ccc(C(=O)CCC(=O)NNC(=O)CCN2CCN(c3ccccc3)CC2)cc1	none (no result: PolyA inhibitor, GSK3beta inhib)
CN(C)S(=O)(=O)c1cccc(NC(=S)Nc2cccc3cnccc23)c1	none (no result: Efflux pump mplx, GSK3 alpha inh, STK33 kinase inh)
Cc1occc1C(=O)N/N=C/c1ccc(N(C)C)cc1	STK33 kinase inh 29
COc1ccc(/C=N\NC(=O)c2ccccc2)cc1COc1ccccc1	none
O=C(O)c1ccc(S(=O)(=O)NCC2CCCCC2)cc1	none
CCOC(=O)c1cc(CC)sc1NC(=O)COC(=O)C1CCC1	none
COc1ccc(Cn2c(-c3ccccc3)nc3c(c(=O)c4ccccc4n3C)c2=O)cc1	Efflux pump mplx 1.1 | Yeast cmpd fluor inactive | CaMdr1 efflux inh inactive | CaCdr2 efflux inh inactive | CaCdr1 efflux inh inactive
COc1ccc(NC(=S)Nc2ccc3cn[nH]c3c2)cc1	STK33 kinase inh 39
Cc1ccc(-c2csc(NCCn3c(C)nc4cc(C(F)(F)F)ccc43)n2)cc1	none (no result: PolyA inhibitor, GSK3beta inhib)
CN(C)S(=O)(=O)c1cccc(NC(=S)Nc2ccc3cn[nH]c3c2)c1	STK33 kinase inh 48
CC[n+]1c(/C=C/C=C/N(C(C)=O)c2ccccc2)sc2ccccc21	Efflux pump mplx 1.3 (no result: GSK3 alpha inh) | Yeast cmpd fluor 309.0 | CaMdr1 efflux inh inactive | CaCdr2 efflux inh inactive | CaCdr1 efflux inh inactive
CCCCOc1ccc(NC2=NC3(CCCC3)N=C(N)N2)cc1	Efflux pump mplx 0.6 | Yeast cmpd fluor inactive | CaMdr1 efflux inh inactive | CaCdr2 efflux inh inactive | CaCdr1 efflux inh inactive
CC(=O)N1N=C(c2ccccc2)OC1c1ccc([N+](=O)[O-])s1 (stereo not drawn)	none
COc1cc2c(cc1OC)C(C)N(C(=O)C(NC(=O)c1ccccc1)C(C)C)CC2 (stereo not drawn)	none
COc1nc(NC23CC4CC(CC(C4)C2)C3)nc(OC)n1	Efflux pump mplx 0.5 | Yeast cmpd fluor inactive | CaMdr1 efflux inh inactive | CaCdr2 efflux inh inactive | CaCdr1 efflux inh inactive
CN(C)C(=S)SCC(=O)Nc1ccc(Cl)cc1Cl	Efflux pump mplx 15.2 | Yeast cmpd fluor inactive | CaMdr1 efflux inh inactive | CaCdr2 efflux inh inactive | CaCdr1 efflux inh inactive
COc1ccc(NC(=O)COc2nsnc2N2CCCCC2)cc1	Efflux pump mplx 9.0 | Yeast cmpd fluor inactive | CaMdr1 efflux inh inactive | CaCdr2 efflux inh inactive | CaCdr1 efflux inh inactive
CCOc1cc2[nH]c(=S)n(CCC(=O)NCc3ccc(OC)cc3)c(=O)c2cc1OCC	Efflux pump mplx 0.4 | Yeast cmpd fluor inactive | CaMdr1 efflux inh inactive | CaCdr2 efflux inh inactive | CaCdr1 efflux inh inactive
CC1(C)CC[C@]2(C(=O)O)CC[C@]3(C)C(=CCC4[C@@]5(C)CC[C@H](O)C(C)(C)C5CC[C@]43C)C2C1 (stereo partly drawn)	Efflux pump mplx 1.4 | Yeast cmpd fluor inactive | CaMdr1 efflux inh inactive | CaCdr2 efflux inh inactive | CaCdr1 efflux inh inactive
CSc1nc2ccc(S(N)(=O)=O)cc2s1	Efflux pump mplx 12 | Yeast cmpd fluor inactive | CaMdr1 efflux inh inactive | CaCdr2 efflux inh inactive | CaCdr1 efflux inh inactive
Nc1c(C(=O)O)ccc2c1C(=O)c1ccccc1C2=O	GSK3 alpha inh 58, STK33 kinase inh 52
Nc1c2c(nn1-c1ccccc1)CCC2	none
CCOc1ccc(NC(=O)CCNS(=O)(=O)c2ccc3c(c2)c(=O)n(C)c(=O)n3C)cc1	Efflux pump mplx 6.7 | Yeast cmpd fluor inactive | CaMdr1 efflux inh inactive | CaCdr2 efflux inh inactive | CaCdr1 efflux inh inactive
